# Test results: ChEMBL document CHEMBL4406857, “Discovery of new small molecule inhibitors targeting isocitrate dehydrogenase 1 (IDH1) with blood-brain barrier penetration” (Eur J Med Chem, 2019)
# The source made the active and inactive calls. No cut-off for these calls is given here.
# What was measured:
# [1] = molecular target: T1, Isocitrate dehydrogenase [NADP] cytoplasmic (Homo sapiens, UniProt O75874, R132C); assay: (§1) Inhibition of recombinant human C-terminal His8-tagged IDH1 R132C mutant expressed in Escherichia coli BL21 assessed as reduction in NADPH consumption using alpha-ketoglutarate as substrate preincubated for 60 mins followed by substrate addition and measured for 60 mins in presence of NADPH by diaphorase/resazurin-based fluorescence assay
# T1 sequence (O75874 2-414 R132C limits assumed): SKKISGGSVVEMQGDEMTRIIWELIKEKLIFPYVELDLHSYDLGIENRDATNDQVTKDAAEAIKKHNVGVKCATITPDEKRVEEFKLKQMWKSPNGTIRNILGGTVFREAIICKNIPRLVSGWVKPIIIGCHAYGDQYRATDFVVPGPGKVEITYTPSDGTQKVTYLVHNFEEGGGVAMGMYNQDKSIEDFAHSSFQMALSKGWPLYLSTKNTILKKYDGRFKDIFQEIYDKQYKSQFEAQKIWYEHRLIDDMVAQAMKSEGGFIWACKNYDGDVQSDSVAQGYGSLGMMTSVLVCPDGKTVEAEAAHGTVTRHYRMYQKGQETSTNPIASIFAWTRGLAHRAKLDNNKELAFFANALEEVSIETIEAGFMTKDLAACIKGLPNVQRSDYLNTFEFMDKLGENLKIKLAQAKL
# [2] = molecular target: Isocitrate dehydrogenase [NADP] cytoplasmic (Homo sapiens, UniProt O75874, R132H); assay: as §1, with “R132H” for “R132C”, “addition” for “addition and”, “diaphorase/resazurin-based” for “diaphorase/resazurin-based fluorescence”
# Chain of Isocitrate dehydrogenase [NADP] cytoplasmic (Homo sapiens, UniProt O75874, R132H) (O75874 2-414 R132H limits assumed): as the sequence (O75874 2-414 R132C limits assumed) above, with C131H counted along it
# [3] = molecular target: T1, Isocitrate dehydrogenase [NADP] cytoplasmic; assay: Inhibition of IDH1 R132C mutant in human HT1080 cells assessed as reduction in 2-HG production incubated with compound for 48 hrs by D2HG assay kit based fluorescence assay; assay type: cell-based
# [4] = Half life in ICR mouse at 1 mg/kg, iv measured upto 24 hrs by LCMS analysis; assay type: ADME, organism-based; settings: in vivo
# Summary of the method: (§2)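 Male ICR mice (6-8 weeks, 20-25 g), nine animals, dosed 1 mg/kg by slow intravenous injection or 5 mg/kg orally. Blood sampled into EDTA at 5 min (iv only), 15 min, 30 min, 1, 2, 4, 8 and 24 h. Plasma stored at -20 °C, prepared by acetonitrile protein precipitation with dexamethasone internal standard, and analysed for parent compound. Values are means of three replicates.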
# [5] = Cmax in ICR mouse at 5 mg/kg, po measured upto 24 hrs by LCMS analysis; assay type: ADME, organism-based; design: dose 5 mg/kg, route oral; settings: in vivo; summary of the method: as §2
# [6] = molecular target: Isocitrate dehydrogenase [NADP] cytoplasmic (Homo sapiens, UniProt O75874); assay: as §1, with “of wild type” for “of”, “IDH1” for “IDH1 R132C mutant”, “in NADP” for “in NADPH”, “using DL-isocitrate” for “using alpha-ketoglutarate”, “of NADP” for “of NADPH”
# Chain of Isocitrate dehydrogenase [NADP] cytoplasmic (Homo sapiens, UniProt O75874) (O75874 whole entry): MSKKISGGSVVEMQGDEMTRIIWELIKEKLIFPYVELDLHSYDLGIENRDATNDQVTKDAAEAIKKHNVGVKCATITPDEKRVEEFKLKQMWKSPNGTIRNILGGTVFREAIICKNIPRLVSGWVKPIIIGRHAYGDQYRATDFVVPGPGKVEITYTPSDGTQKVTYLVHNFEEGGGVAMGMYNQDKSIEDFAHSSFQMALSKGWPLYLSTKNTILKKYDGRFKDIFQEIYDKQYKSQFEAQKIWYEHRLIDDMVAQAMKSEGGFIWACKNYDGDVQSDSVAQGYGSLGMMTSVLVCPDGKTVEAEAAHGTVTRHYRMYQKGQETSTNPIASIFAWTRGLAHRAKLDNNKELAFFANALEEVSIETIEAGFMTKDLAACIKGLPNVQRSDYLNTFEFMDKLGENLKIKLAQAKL
# [7] = Clearance in ICR mouse at 1 mg/kg, iv measured upto 24 hrs by LCMS analysis; assay type: ADME, organism-based; settings: in vivo; summary of the method: as §2
# [8] = Oral bioavailability in ICR mouse at 5 mg/kg measured upto 24 hrs by LCMS analysis; assay type: ADME, organism-based; settings: in vivo; for bioavailability: ICR; summary of the method: as §2
# [9] = AUC in ICR mouse at 1 mg/kg, iv measured upto 24 hrs by LCMS analysis; assay type: ADME, organism-based; design: time < 24 hr, dose 1 mg/kg, route intravenous; settings: in vivo; summary of the method: as §2
# [10] = Volume of distribution at steady state in ICR mouse at 1 mg/kg, iv measured upto 24 hrs by LCMS analysis; assay type: ADME, organism-based; settings: in vivo, read-out: Vdss; summary of the method: as §2
# [11] = Half life in ICR mouse at 5 mg/kg, po measured upto 24 hrs by LCMS analysis; assay type: ADME, organism-based; settings: in vivo; summary of the method: as §2
# [12] = AUC in ICR mouse at 5 mg/kg, po measured upto 24 hrs by LCMS analysis; assay type: ADME, organism-based; design: dose 5 mg/kg, time < 24 hr, route oral; settings: in vivo; summary of the method: as §2
# [13] = Drug uptake in tumor of athymic BALB/c nude mouse xenografted with human HT1080 cells at 50 to 150 mg/kg, po administered as a single dose via gavage measured upto 24 hrs post dosing by LC-MS/MS analysis; assay type: ADME, organism-based, Neoplasm; settings: in vivo
# Summary of the method: (§3)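 Female athymic nude mice carrying subcutaneous right-flank HT1080 xenografts (5 × 10^6 cells in PBS/Matrigel 1:1). Compound given by oral gavage as a suspension in 0.5% MC + 0.5% Tween 80 in water, 10 ml/kg. Blood taken by orbital sinus bleed; brain and tumour collected at 2, 6, 12 and 24 h, homogenized in PBS. Samples acetonitrile-precipitated with dexamethasone internal standard and measured by LC/MS/MS.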
# [14] = Drug uptake in brain of athymic BALB/c nude mouse xenografted with human HT1080 cells at 50 to 150 mg/kg, po administered as a single dose via gavage measured upto 24 hrs post dosing by LC-MS/MS analysis; assay type: ADME, organism-based; settings: in vivo; summary of the method: as §3
# [15] = system: Isocitrate dehydrogenase [NADP] cytoplasmic (Homo sapiens), O75874 [R132H]; assay: Inhibition of human IDH1 R132H mutant transfected in GL261 cells assessed as reduction in 2-HG production at 100 nM incubated with compound for 48 hrs by D2HG assay kit based fluorescence assay; assay type: cell-based
# Chain of Isocitrate dehydrogenase [NADP] cytoplasmic (Homo sapiens), O75874 [R132H] (O75874 whole entry R132H): as the sequence (O75874 whole entry) above, with R132H counted along it
# HT-1080 = assay: In vivo inhibition of IDH1 R132C mutant in human HT1080 cells xenografted in athymic BALB/c nude mouse assessed as reduction in 2-HG level in tumor tissue at 50 mg/kg, po administered as a single dose via gavage measured upto 24 hrs post dosing by LC-MS/MS analysis; assay type: functional, organism-based
# Summary of the method: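 HT1080 subcutaneous xenografts in female athymic nude mice, randomized block design, 12 mice per group. Oral gavage of suspension (0.5% MC + 0.5% Tween 80 in water, 10 ml/kg). Tumours collected at 2, 6, 12 and 24 h and frozen in liquid nitrogen. 2-HG measured by LC/MS/MS; percent inhibition taken relative to vehicle-treated mice, reported as mean ± SEM.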
# [16] = Drug uptake in plasma of athymic BALB/c nude mouse xenografted with human HT1080 cells at 50 to 150 mg/kg, po administered as a single dose via gavage measured upto 24 hrs post dosing by LC-MS/MS analysis; assay type: ADME, organism-based; settings: in vivo; summary of the method: as §3
# [17] = Drug uptake in tumor of athymic BALB/c nude mouse xenografted with human HT1080 cells at 50 mg/kg, po administered as a single dose via gavage measured upto 24 hrs post dosing by LC-MS/MS analysis; assay type: ADME, organism-based, Neoplasm; settings: in vivo; summary of the method: as §3
# [18] = Drug uptake in brain of athymic BALB/c nude mouse xenografted with human HT1080 cells at 50 mg/kg, po administered as a single dose via gavage measured upto 24 hrs post dosing by LC-MS/MS analysis; assay type: ADME, organism-based; settings: in vivo; summary of the method: as §3
# [19] = Drug uptake in plasma of athymic BALB/c nude mouse xenografted with human HT1080 cells at 50 mg/kg, po administered as a single dose via gavage measured upto 24 hrs post dosing by LC-MS/MS analysis; assay type: ADME, organism-based; settings: in vivo; summary of the method: as §3
SMILES,IC50 [1] [nM],IC50 [2] [nM],half-life [4] [h],Cmax [5] [nM],clearance [7] [mL/min/kg],AUC at 24 h [9] [µM·h],Vd [10] [L/kg],half-life [11] [h],AUC at 24 h [12] [µM·h],further results
C[C@H](Nc1nccc(N2C(=O)OC[C@@H]2c2ccccc2)n1)c1ncn2c1CCc1cc(C(F)(F)F)ccc1-2,14.2,15.5,,,,,,,,
COc1ccc2c(c1)OCc1c([C@H](C)Nc3nccc(N4C(=O)OC[C@@H]4[C@H](C)F)n3)ncn1-2,154,61.9,,,,,,,,
CC(C)[C@@H]1N(c2ccnc(N[C@@H](C)c3ncn4c3CCc3cc(C(F)(F)F)ccc3-4)n2)C(=O)OC1(C)C,18.8,50.8,,,,,,,,
C[C@H](Nc1nccc(N2C(=O)OC[C@@H]2[C@H](C)F)n1)c1ncn2c1COc1cc(C(F)(F)F)ccc1-2,9.4,2.7,2.1,1120,30,1.02,5.2,2.5,8.46,IC50 [3]: 12 nM; IC50 [6]: 2840 nM; F ([8]; 24 h): 152%
C[C@H](Nc1nccc(N2C(=O)OC[C@@H]2[C@H](C)F)n1)c1ncn2c1CCc1cc(C(F)(F)F)ccc1-2,8.2,4,1.5,1690,23,1.44,2.3,2.5,11,IC50 [3]: 15.9 nM; Drug uptake [13]: Active; Drug uptake [14]: Active; IC50 [6]: 6680 nM; inhibition [15]: Active; inhibition (HT-1080): Active; bioavailability [8]: 150%; Drug uptake [16]: Active
C[C@H](Nc1nccc(N2C(=O)OC[C@@H]2[C@H](C)F)n1)c1ncn2c1sc1cc(C(F)(F)F)ccc12,17.3,19.2,,,,,,,,
C[C@H](Nc1nccc(N2CC3(CC3)OC2=O)n1)c1ncn2c1CCc1cc(C(F)(F)F)ccc1-2,5860,> 10000,,,,,,,,
N#Cc1ccnc(N2C(=O)CC[C@H]2C(=O)N(c2cncc(F)c2)[C@H](C(=O)NC2CC(F)(F)C2)c2ccccc2Cl)c1 [IVOSIDENIB],,,2.5,2260,9,2.97,1.5,3.5,11.2,Drug uptake [17]: Active; Drug uptake [18]: Active; bioavailability [8]: 80%; Drug uptake [19]: Active
C[C@H](Nc1nccc(N2C(=O)OC[C@@H]2[C@H](C)F)n1)c1ncn2c1COc1cc(C#N)ccc1-2,394,478,,,,,,,,
C[C@H](Nc1nccc(N2C(=O)OC[C@@H]2[C@H](C)F)n1)c1ncn2c1CCc1cc(Cl)ccc1-2,15.3,2.3,1.7,932,50,0.717,4.3,3.4,4.02,IC50 [3]: 53.7 nM; bioavailability [8]: 117%
C[C@H](Nc1nccc(N2C(=O)OC[C@@H]2[C@H](C)F)n1)c1ncn2c1COc1cc(C3CC3)ccc1-2,24.8,33.4,,,,,,,,
C[C@H](Nc1nccc(N2C(=O)OC[C@@H]2[C@H](C)F)n1)c1ncn2c1CCc1c(Cl)cccc1-2,81.9,24.1,,,,,,,,
